NPY-Y1 antag – blocks the human neuropeptide Y Y1 receptor | P25929 | HEK293-CNG Y1 cells, membrane potential fluorescence; NPY at EC95, then isoproterenol | inhibition, % at 3.6 µM | 200,000 tested, 1% active | AID 1040;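 active means inhibition above the campaign mean inhibition of all tested compounds plus 3 SD, cut at about 20% in these data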;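 further: 0% = DMSO wells given NPY plus isoproterenol and 100% = isoproterenol alone without NPY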
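Test system – HEK293 Y1/CNG channel cell line · Also added – NPY agonist 25 nM, then isoproterenol 1 µM plus Ro 20-1724 25 µM · Compound dosing – one concentration, 3.6 µM, in 0.4% DMSO · Schedule – compound incubation 1 h at room temperature, readout 45 min post-stimulation · Technique – fluorescence, membrane potential probe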
NPY-Y2 PAM-ag – human NPY-Y2 potentiation or agonism, primary screen. P49146. cells expressing NPY-Y2, potentiator/agonist read-out. activation, % at 3.6 µM. 220,000 tested, 0.45% active; in the data active means activation above about 27%;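 further: cells stimulated with NPY near EC25 plus isoproterenol at EC100; 0% = vehicle plus submaximal agonist and 100% = vehicle plus saturating agonist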
Target sequence (P49146 whole entry, looked up): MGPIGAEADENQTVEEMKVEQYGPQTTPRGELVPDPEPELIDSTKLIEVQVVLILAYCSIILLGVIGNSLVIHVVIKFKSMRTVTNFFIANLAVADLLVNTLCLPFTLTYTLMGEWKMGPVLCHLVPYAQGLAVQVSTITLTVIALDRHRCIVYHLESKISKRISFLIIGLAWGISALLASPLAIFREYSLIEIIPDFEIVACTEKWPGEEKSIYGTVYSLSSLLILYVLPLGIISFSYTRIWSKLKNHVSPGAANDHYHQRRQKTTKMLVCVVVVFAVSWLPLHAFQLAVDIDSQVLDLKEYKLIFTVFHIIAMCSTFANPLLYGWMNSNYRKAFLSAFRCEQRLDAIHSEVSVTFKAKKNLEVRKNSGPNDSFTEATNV
EP2 modulator – modulates human prostaglandin E2 receptor EP2 signaling; 260,000 tested, 0.83% active; P43116; induction, % at 25 µM; AID 940; EP2-expressing cells, cAMP HTRF FRET, PGE2 co-stimulation;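 active means compounds whose cAMP rise, as percent of the full-agonist control response, exceeds 60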;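 further: rat C6 glioma line stably carrying human EP2 under a CMV promoter; the protocol text gives 20 µM as final concentration; 100% = response of wells given 1 µM PGE2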
Target sequence (P43116 whole entry, looked up): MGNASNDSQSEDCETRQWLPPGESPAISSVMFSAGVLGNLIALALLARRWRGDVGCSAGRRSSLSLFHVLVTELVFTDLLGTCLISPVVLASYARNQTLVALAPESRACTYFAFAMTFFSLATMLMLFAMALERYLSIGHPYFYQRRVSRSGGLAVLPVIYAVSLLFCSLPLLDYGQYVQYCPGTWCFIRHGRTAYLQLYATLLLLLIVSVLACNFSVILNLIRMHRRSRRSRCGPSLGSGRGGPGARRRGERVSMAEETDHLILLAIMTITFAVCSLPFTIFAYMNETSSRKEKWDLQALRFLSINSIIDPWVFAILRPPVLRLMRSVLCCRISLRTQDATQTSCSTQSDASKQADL
NPY1 pot ag – potentiates or activates human NPY-Y1 receptor; NPY-Y1 expressing cells, potentiator/agonist activation; activation, % at 3.6 µM; P25929; 220,000 tested, 0.37% active; in the data active means activation above about 33%, passing the limit was not always enough;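 further: cells stimulated with NPY at EC10 then isoproterenol at EC100; 0% = low agonist plus stimulus and 100% = saturating agonist plus stimulus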
NPY-Y2 antag – blocks the human neuropeptide Y Y2 receptor; P49146; NPY-Y2 expressing cells, antagonist mode; inhibition, % at 2.7 µM; 140,000 tested, 0.99% active; AID 793; in the data active means inhibition above about 17%;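 further: 0% = vehicle with agonist challenge and 100% = reference antagonist with challenge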
PGE2 EP2 inh – blocks the human prostaglandin E2 receptor EP2. 260,000 tested, 0.52% active. inhibition, % at 25 µM. P43116. C6 glioma cells expressing human EP2, cAMP TR-FRET; cells stimulated with saturating PGE2;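 active means percent inhibition above 40 after rounding to a whole number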;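 further: rat C6 glioma host cells with rolipram phosphodiesterase inhibitor present; the protocol text gives 20 µM as final concentration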
EP2 cAMP induct – EP2 receptor cAMP induction, counter-screens negative; shares compounds with EP2 modulator; C6 glioma EP2 cells, cAMP HTRF induction; plus low (about EC15) PGE2 agonist; calls only at 20 µM (by protocol); 1,300 tested, 47% active; AID 1080;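 active means cAMP induction above 50% in the main assay while under 30% in all four parallel counter assays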;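 further: rat C6 glioma cells stably expressing human EP2 receptor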
* marks the source's active call; other numbers are inactive results; i = inactive; . = no result shown; + = active, no number. Only some compounds are listed: those with a hit (about 2.8% of all), similar ones and a draw of the others.

SMILES | NPY-Y1 antag | NPY-Y2 PAM-ag | EP2 modulator | NPY1 pot ag | NPY-Y2 antag | PGE2 EP2 inh | EP2 cAMP induct
CCOC(=O)c1c(NC(=O)c2cccnc2)sc(C)c1C | 4 | -5 | 52 | 0 | 0 | 13 | +
CCOC(=O)C1CCN(c2c(-c3ccccc3)c3cc(Cl)ccc3[nH]c2=O)CC1 | -4 | 11 | 80* | 1 | 2 | 16 | i
Cc1cccc(NC(=O)CSc2ncnc3c2oc2ccccc23)c1 | 16 | -10 | 71* | -29 | 8 | 15 | i
COc1cc(/C=C2\SC(=S)N(NS(=O)(=O)c3ccccc3)C2=O)ccc1O | . | -14 | 10 | -26 | . | 16 | .
CCOC(=O)c1c(NC(=O)CSc2ncnc3[nH]ncc23)sc2c1CCC(C)C2 (stereo not drawn) | 3 | 4 | 66* | 14 | . | 7 | i
Cc1cc(C)c(S(=O)(=O)c2ccccc2)c(OC(=O)c2cc(F)c(F)cc2Cl)n1 | -5 | -11 | 73* | -5 | 2 | 28 | i
COc1ccc(N2CCN(S(=O)(=O)c3ccc(OC)c(Cl)c3)CC2)cc1 | . | . | -7 | . | . | 8 | .
COc1ccc(S(=O)(=O)N2CCC(C(=O)Nc3ccc(F)cc3)CC2)cc1OC | . | . | -56 | . | . | 5 | .
CC(OC(=O)c1oc2ccccc2c1COc1ccccc1)C(N)=O (stereo not drawn) | 5 | -6 | 23 | -10 | . | 5 | .
CCN(CC)c1nc(C#N)nc(N(CC)CC)n1 | 2 | 3 | 65* | -13 | 4 | . | i
Cc1cccc(/C=C/c2nc3ccccc3c(=O)n2Cc2ccccc2)c1 | 16 | -8 | 69* | -23 | 7 | 1 | +
CCOC(=O)c1ccc(NC(=O)c2sc3nc(C)cc(C)c3c2N)cc1 | . | . | -20 | . | . | 16 | .
O=c1[nH]c2ccc(Cl)cc2c(-c2ccccc2)c1N1CCN(c2ccccn2)CC1 | -4 | 19 | 73* | 18 | 2 | 7 | i
Nc1cc(Cl)ccc1Oc1ccc(Cl)cc1 | 3 | 3 | 66* | 12 | 2 | 0 | i
N#CC1=C(N)S[C@H](C(=O)C23CC4CC(CC(C4)C2)C3)[C@H]1c1ccncc1 | 13 | -39 | 66* | -54 | 5 | 11 | i
CC(C)c1nc(Cl)c(C#N)c2c1CSC(C)(C)C2 | 1 | -12 | 73* | 11 | 6 | 5 | +
O=C(N1CCOCC1)N1CCC(Cn2nc(-c3ccccc3)ccc2=O)CC1 | . | . | -14 | . | . | . | .
COc1ccc(-n2nnnc2SCC(=O)c2cc(Cl)ccc2OC)cc1 | . | . | -48 | . | . | 17 | .
O=C(Cn1c(=O)sc2ccccc21)Nc1ccccc1C(F)(F)F | . | . | -10 | . | . | 9 | .
COC(=O)c1nc(NC(=O)C(C)(C)C)n[nH]1 | 2 | -12 | 66* | -35 | 3 | 16 | i
COc1ccc(C2=Nn3c(nnc3-c3ccccc3OC)SC2)cc1OC | 30* | -32 | 74* | -75 | 30* | 8 | i
Cc1nn(C)c(C)c1-c1cc(C(=O)NC(c2cccs2)C(C)C)[nH]n1 (stereo not drawn) | . | . | -43 | . | . | 7 | .
Cc1nn(Cc2ccc(Cl)c(Cl)c2)c(C)c1[N+](=O)[O-] | . | . | 16 | . | . | 5 | .
COc1ccc(-c2nn3c(-c4ccccc4)nnc3s2)cc1 | 8 | 9 | 81* | -5 | 5 | 4 | +
Brc1ccc(Cn2c(-c3cncs3)nc3ccccc32)cc1 | 10 | -19 | 70* | -36 | 10 | 2 | i
SMILES | NPY-Y1 antag | NPY-Y2 PAM-ag | EP2 modulator | NPY1 pot ag | NPY-Y2 antag | PGE2 EP2 inh | EP2 cAMP induct
CCNC(=O)COc1ccc2ccccc2c1 | 2 | 11 | -20 | 4 | 2 | 11 | .
CC(C)C(=O)N1CCN(c2ccccc2NC(=O)c2ccc(Cl)cc2)CC1 | . | . | 40 | . | . | 3 | .
O=C(COC(=O)/C=C/c1ccccc1)Nc1ccccc1Br | 4 | -10 | 3 | -30 | 12 | 2 | .
Clc1ccccc1Cn1c(/C=C/c2ccco2)nc2ccccc21 | 9 | -21 | 71* | -24 | 14 | 9 | i
CCC(CN1CCCC1)NC(=O)Cc1nn(CC)c(=O)c2ccccc12 (stereo not drawn) | . | . | -67 | . | . | 5 | .
Cc1[nH]n2c(=O)cc(C(C)C)nc2c1-c1ccc(F)cc1 | . | . | -36 | . | . | . | .
COc1ccccc1-c1nnc(SCC(=O)c2ccc(C3CCCCC3)cc2)n1Cc1ccco1 | 5 | -28 | 54 | -19 | 12 | 7 | +
COc1cccc(C(=O)C(C#N)=C(SC)SC)c1 | . | -21 | -33 | 31 | . | 10 | .
COc1ccc2cc(CN(CC3CCCO3)C(=O)c3ccccc3F)c(=O)[nH]c2c1 (stereo not drawn) | . | . | -35 | . | . | 12 | .
O=C(CN1CCC(c2ccc(F)cc2)CC1)Nc1ccc2c(c1)OCO2 | . | . | -101 | . | . | 2 | .
COc1ccc(OC)c(S(=O)(=O)N2CCC(C(=O)Nc3ccccc3)CC2)c1 | 0 | -4 | -12 | -3 | . | 7 | .
Oc1ccc(-c2nc3cnccn3c2NC2CCCCC2)c(O)c1 | . | . | -22 | . | . | . | .
Cn1c(=O)c2c(SC3CCCC3)nc(C3CC3)nc2n(C)c1=O | 3 | 6 | 79* | -1 | 5 | 11 | +
CCn1cc(S(=O)(=O)NC2(c3ccc(F)cc3)CC2)cn1 | . | . | -63 | . | . | 5 | .
CC(=O)Nc1ccc(S(=O)(=O)N2CCCC(c3[nH]ncc3S(C)(=O)=O)C2)cc1 (stereo not drawn) | . | . | 0 | . | . | . | .
Cc1ccccc1N=C(NOCc1ccccc1)c1nonc1N | 9 | -4 | 3 | -4 | 11 | 5 | .
CCOC(=O)Cc1csc(NC(=O)c2cc(=O)c3ccccc3o2)n1 | 0 | -13 | 84* | -35 | . | 9 | +
CC(C)(C)N(Cc1ccccc1)C(=O)c1ccc(Br)o1 | 11 | 6 | 63* | 4 | . | 5 | i
Cc1cc(C)c(S(=O)(=O)N(C2=NCCS2)S(=O)(=O)c2c(C)cc(C)cc2C)c(C)c1 | -1 | -6 | 71* | -46 | 3 | 16 | i
O=C(Nc1nc(-c2ccc(Cl)s2)cs1)c1ccncc1 | 3 | 14 | -31 | 16 | 3 | 18 | .
CC(C)n1c2ccccc2c2nc3ccccc3nc21 | -1 | -15 | 58 | -34 | 7 | 15 | +
O=C(Cc1ccc(F)cc1Cl)N1CCn2c(nnc2C2CC2)C1 | . | . | -19 | . | . | 4 | .
CCCCOC(=O)Sc1nc2ccccc2o1 | 0 | -10 | 71* | -7 | 3 | 14 | i

Screening results: PubChem, several laboratories
